Measured values taken from ChEMBL document CHEMBL1138348, “A p-[18F]fluoroethoxyphenyl bicyclic nucleoside analogue as a potential positron emission tomography imaging agent for varicella-zoster virus thymidine kinase gene expression” (J Med Chem, 2007).

Columns and labels:
[1] = biological target: T1, Thymidine kinase, cytosolic (Homo sapiens, UniProt P04183); assay: Inhibition of human cytosolic thymidine kinase 1
T1 sequence (P04183 whole entry): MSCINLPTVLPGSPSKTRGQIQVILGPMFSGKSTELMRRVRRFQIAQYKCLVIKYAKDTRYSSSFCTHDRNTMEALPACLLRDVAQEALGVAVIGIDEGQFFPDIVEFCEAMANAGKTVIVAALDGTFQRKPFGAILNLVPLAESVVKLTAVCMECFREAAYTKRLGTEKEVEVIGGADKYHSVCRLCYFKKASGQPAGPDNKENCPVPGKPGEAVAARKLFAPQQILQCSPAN
Summary of the method: (§1)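 Purified recombinant VZV TK (7.75 ng), HSV-1 TK (226 ng) or human cytosolic TK-1 (455 ng) in 50 mM Tris-HCl pH 8.0, 2.5 mM MgCl2, 10 mM DTT, 2.5 mM ATP, 1 mg/mL BSA, 10 mM NaF, with 1 µM final [CH3-3H]dThd substrate. Incubated 30 min at 37 °C with varied compound concentrations; the reaction was linear over this time. Product bound on DE-81 filters, washed, and counted by liquid scintillation. Result reported as IC50.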

[2] = Inhibition of Varicella zoster virus thymidine kinase; parameters: species or system Human alphaherpesvirus 3; summary of the method: as §1
[3] = Inhibition of HSV1 thymidine kinase; parameters: species or system Human alphaherpesvirus 1; summary of the method: as §1

| IC50 [1] [µM] | IC50 [2] [µM] | IC50 [3] [µM] | SMILES |
| --- | --- | --- | --- |
| > 500 | 0.4 | > 500 | O=c1nc2oc(-c3ccc(O)cc3)cc2cn1[C@H]1C[C@H](O)[C@@H](CO)O1 |
| > 500 | 1.5 | > 500 | COc1ccc(-c2cc3cn([C@H]4C[C@H](O)[C@@H](CO)O4)c(=O)nc3o2)cc1 |
| > 500 | 4.2 | > 500 | O=c1nc2oc(-c3ccc(OCCF)cc3)cc2cn1[C@H]1C[C@H](O)[C@@H](CO)O1 |
